Test results: PubChem BioAssay AID463104 (Sanford-Burnham Center for Chemical Genomics, 2010)
The whole screen tested about 330,000 compounds, of which about 1,100 (0.33%) were called active. What follows is part of a selection rich in actives, with near analogues and random picks from the rest. A number with no mark means an inactive call.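 How the source made its calls: active means versus positive control, 20 µM dose yields 30% or more activation; inactive means the rest.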

Assay: IRE1-XBP1 pathway stimulators – cell-based, CHO-XBP1 luciferase reporter, luminescence, uHTS, primary screen (AID 463104);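 further: 100% = tunicamycin at 10 µg/mL and 0% = DMSO only wells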
Conditions: IRE1-XBP1 UPR activation, at 20 µM, hits give high values, percent of tunicamycin response, DMSO as zero
Outline: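 Test system: CHO-XBP1 luciferase reporter cells | Buffer or medium: Serum-containing F12 medium, 10% FBS | Schedule: 6 h compound exposure at 37 °C, 5% CO2 | Detection: Steady-Glo luciferase glow luminescence, 10 min after reagent addition | Read-out basis: Activation, % of tunicamycin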

Row | Structure (SMILES) | activation
1 | CCOC(=O)c1c(N)n(Cc2ccccc2)c2nc3ccccc3nc12 | 2.64%
2 | COc1cc(Cn2c(N)c(C(=O)NCc3ccco3)c3nc4ccccc4nc32)cc(OC)c1OC | 35.8% (active)
3 | CNC(=O)O/N=C(\N)Cc1csc2ccc(Cl)cc12 | 0.76%
4 | CC(C(=O)Nc1ccc(Cl)cc1Cl)N1CC=C(c2ccccc2)CC1 (stereo not given) | -1.2%
5 | COC(=O)C1=C(c2ccccc2)C[C@@H]2CC[C@H]1N2C(=O)NCc1ccco1 | 1.2%
